≈ marks a conversion by molar mass, not a printed value.
Experiments:
Format in all cases: functional
[1] = system: Staphylococcus aureus; assay: Antibacterial activity against methicillin-resistant Staphylococcus aureus 2 measured after overnight incubation by broth double-dilution method
In short: (§1)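 MIC by broth double-dilution in liquid Mueller-Hinton medium. Values are reported in µg/mL.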

[2] = system: Staphylococcus aureus; assay: Antibacterial activity against methicillin-resistant Staphylococcus aureus C19 measured after overnight incubation by broth double-dilution method; in short: as §1
[3] = system: Staphylococcus aureus; assay: Antibacterial activity against methicillin-resistant Staphylococcus aureus G6 measured after overnight incubation by broth double-dilution method; in short: as §1
[4] = system: Staphylococcus aureus; assay: Antibacterial activity against methicillin-resistant Staphylococcus aureus USA100 measured after overnight incubation by broth double-dilution method; in short: as §1
[5] = system: Enterococcus faecium; assay: Antibacterial activity against Enterococcus faecium BM4105-RF measured after overnight incubation by broth double-dilution method; in short: as §1
[6] = system: Staphylococcus aureus; assay: Antibacterial activity against methicillin-resistant Staphylococcus aureus C2 measured after overnight incubation by broth double-dilution method; in short: as §1
[7] = system: Staphylococcus aureus; assay: Antibacterial activity against methicillin-resistant Staphylococcus aureus S17 measured after overnight incubation by broth double-dilution method; in short: as §1
[8] = system: Staphylococcus aureus; assay: Antibacterial activity against methicillin-resistant Staphylococcus aureus BRS3 measured after overnight incubation by broth double-dilution method; in short: as §1
[9] = system: Staphylococcus aureus; assay: Antibacterial activity against methicillin-resistant Staphylococcus aureus ATCC 33591 measured after overnight incubation by broth double-dilution method; in short: as §1
[10] = system: Staphylococcus aureus; assay: Antibacterial activity against methicillin-resistant Staphylococcus aureus S22 measured after overnight incubation by broth double-dilution method; in short: as §1
[11] = system: Staphylococcus aureus; assay: Antibacterial activity against methicillin-resistant Staphylococcus aureus S24 measured after overnight incubation by broth double-dilution method; in short: as §1
[12] = system: Staphylococcus aureus; assay: Antibacterial activity against methicillin-resistant Staphylococcus aureus NRS77 measured after overnight incubation by broth double-dilution method; in short: as §1
[13] = system: Listeria monocytogenes; assay: Antibacterial activity against Listeria monocytogenes ATCC 19115 measured after overnight incubation by broth double-dilution method
In short: (§2)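 MIC by broth double-dilution in Mueller-Hinton medium. Re-testing at the time-kill inoculum used 1×10^6 CFU/mL.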

[14] = system: Staphylococcus aureus; assay: Antibacterial activity against methicillin-resistant Staphylococcus aureus C16 measured after overnight incubation by broth double-dilution method; in short: as §1
[15] = system: Staphylococcus aureus; assay: Antibacterial activity against methicillin-resistant Staphylococcus aureus NRS4 measured after overnight incubation by broth double-dilution method; in short: as §1
[16] = system: Staphylococcus aureus; assay: Antibacterial activity against methicillin-resistant Staphylococcus aureus 1 measured after overnight incubation by broth double-dilution method; in short: as §1
[17] = system: Staphylococcus aureus; assay: Antibacterial activity against methicillin-sensitive Staphylococcus aureus ATCC 25923 measured after overnight incubation by broth double-dilution method; in short: as §1
[18] = system: Mycolicibacterium smegmatis; assay: Antibacterial activity against Mycobacterium smegmatis MC2-155 measured after overnight incubation by broth double-dilution method; details: str. MC2 155; in short: as §1
[19] = system: Staphylococcus aureus; assay: Antibacterial activity against methicillin-resistant Staphylococcus aureus S14 measured after overnight incubation by broth double-dilution method; in short: as §1
[20] = system: Staphylococcus aureus; assay: Antibacterial activity against methicillin-resistant Staphylococcus aureus C1 measured after overnight incubation by broth double-dilution method; in short: as §1
[21] = system: Enterococcus faecalis; assay: Antibacterial activity against Enterococcus faecalis ATCC 29212 measured after overnight incubation by broth double-dilution method; in short: as §2
[22] = system: Staphylococcus aureus; assay: Antibacterial activity against methicillin-resistant Staphylococcus aureus G1 measured after overnight incubation by broth double-dilution method; in short: as §1
[23] = system: Staphylococcus epidermidis; assay: Antibacterial activity against Staphylococcus epidermidis ATCC 35984 measured after overnight incubation by broth double-dilution method; details: RP62A; in short: as §2
[24] = system: Staphylococcus aureus; assay: Antibacterial activity against methicillin-sensitive Staphylococcus aureus ATCC 6538 measured after overnight incubation by broth double-dilution method; in short: as §1
[25] = system: Staphylococcus aureus; assay: Antibacterial activity against methicillin-resistant Staphylococcus aureus NRS51 measured after overnight incubation by broth double-dilution method; in short: as §1
[26] = system: Staphylococcus aureus; assay: Antibacterial activity against methicillin-resistant Staphylococcus aureus G12 measured after overnight incubation by broth double-dilution method; in short: as §1
[27] = system: Staphylococcus aureus; assay: Antibacterial activity against methicillin-resistant Staphylococcus aureus USA300 measured after overnight incubation by broth double-dilution method; in short: as §1
[28] = system: Staphylococcus aureus; assay: Antibacterial activity against methicillin-resistant Staphylococcus aureus USA200 measured after overnight incubation by broth double-dilution method; in short: as §1
[29] = system: Staphylococcus aureus; assay: Antibacterial activity against methicillin-resistant Staphylococcus aureus C14 measured after overnight incubation by broth double-dilution method; in short: as §1
[30] = system: Staphylococcus aureus; assay: Antibacterial activity against methicillin-resistant Staphylococcus aureus G14 measured after overnight incubation by broth double-dilution method; in short: as §1
[31] = system: Enterococcus faecalis; assay: Antibacterial activity against Enterococcus faecalis ATCC 49533 measured after overnight incubation by broth double-dilution method; in short: as §2
[32] = system: Staphylococcus aureus; assay: Antibacterial activity against methicillin-resistant Staphylococcus aureus C7 measured after overnight incubation by broth double-dilution method; in short: as §1
[33] = system: Staphylococcus aureus; assay: Antibacterial activity against methicillin-resistant Staphylococcus aureus USA600 measured after overnight incubation by broth double-dilution method; in short: as §1
[34] = system: Enterococcus; assay: Antibacterial activity against Vancomycin-resistant Enterococcus measured after overnight incubation by broth double-dilution method; in short: as §1
[35] = system: Staphylococcus aureus; assay: Antibacterial activity against methicillin-sensitive Staphylococcus aureus ATCC 29213 measured after overnight incubation by broth double-dilution method; in short: as §1

SMILES | MIC [1] [µg/mL] | MIC [2] [µg/mL] | MIC [3] [µg/mL] | MIC [4] [µg/mL] | MIC [5] [µg/mL] | MIC [6] [µg/mL] | MIC [7] [µg/mL] | MIC [8] [µg/mL] | MIC [9] [µg/mL] | MIC [10] [µg/mL] | MIC [11] [µg/mL] | MIC [12] [µg/mL] | MIC [13] [µg/mL] | MIC [14] [µg/mL] | MIC [15] [µg/mL] | MIC [16] [µg/mL] | MIC [17] [µg/mL] | MIC [18] [µg/mL] | MIC [19] [µg/mL] | MIC [20] [µg/mL] | further results
Cc1cc(C)cc(-n2sc3ccccc3c2=O)c1 | 7.8 (≈ 30.5 µM) | 7.8 (≈ 30.5 µM) | 7.8 (≈ 30.5 µM) | 3.9 (≈ 15.3 µM) | 15.6 (≈ 61.1 µM) | 3.9 (≈ 15.3 µM) | 3.9 (≈ 15.3 µM) | 7.8 (≈ 30.5 µM) | 1 (≈ 3.92 µM) | 3.9 (≈ 15.3 µM) | 7.8 (≈ 30.5 µM) | 7.8 (≈ 30.5 µM) | 7.8 (≈ 30.5 µM) | 7.8 (≈ 30.5 µM) | 7.8 (≈ 30.5 µM) | 7.8 (≈ 30.5 µM) | 7.8 (≈ 30.5 µM) | 3.9 (≈ 15.3 µM) | ≤ 0.25 | 3.9 (≈ 15.3 µM) | MIC [21]: 15.6 µg/mL (≈ 61.1 µM); MIC [22]: 7.8 µg/mL (≈ 30.5 µM); MIC [23]: 3.9 µg/mL (≈ 15.3 µM); MIC [24]: 7.8 µg/mL (≈ 30.5 µM); MIC [25]: 7.8 µg/mL (≈ 30.5 µM); MIC [26]: 7.8 µg/mL (≈ 30.5 µM); MIC [27]: 7.8 µg/mL (≈ 30.5 µM); MIC [28]: 7.8 µg/mL (≈ 30.5 µM); MIC [29]: 15.6 µg/mL (≈ 61.1 µM); MIC [30]: 3.9 µg/mL (≈ 15.3 µM); MIC [31]: 15.6 µg/mL (≈ 61.1 µM); MIC [32]: 3.9 µg/mL (≈ 15.3 µM); MIC [33]: 7.8 µg/mL (≈ 30.5 µM); MIC [34]: 3.9 µg/mL (≈ 15.3 µM); MIC [35]: 3.9 µg/mL (≈ 15.3 µM)
O=c1c2ccccc2sn1C1CCCCCC1 | 3.9 (≈ 15.8 µM) | 1 (≈ 4.04 µM) | 2 (≈ 8.09 µM) | 3.9 (≈ 15.8 µM) | 7.8 (≈ 31.5 µM) | 2 (≈ 8.09 µM) | 1 (≈ 4.04 µM) | 2 (≈ 8.09 µM) | 1 (≈ 4.04 µM) | 3.9 (≈ 15.8 µM) | 3.9 (≈ 15.8 µM) | 2 (≈ 8.09 µM) | 3.9 (≈ 15.8 µM) | 3.9 (≈ 15.8 µM) | 2 (≈ 8.09 µM) | 2 (≈ 8.09 µM) | 3.9 (≈ 15.8 µM) | 7.8 (≈ 31.5 µM) | 0.5 (≈ 2.02 µM) | 2 (≈ 8.09 µM) | MIC [21]: > 125 µg/mL; MIC [22]: 0.5 µg/mL (≈ 2.02 µM); MIC [23]: 2 µg/mL (≈ 8.09 µM); MIC [24]: 7.8 µg/mL (≈ 31.5 µM); MIC [25]: 3.9 µg/mL (≈ 15.8 µM); MIC [26]: 2 µg/mL (≈ 8.09 µM); MIC [27]: 15.6 µg/mL (≈ 63.1 µM); MIC [28]: 7.8 µg/mL (≈ 31.5 µM); MIC [29]: 2 µg/mL (≈ 8.09 µM); MIC [30]: 3.9 µg/mL (≈ 15.8 µM); MIC [31]: > 125 µg/mL; MIC [32]: 3.9 µg/mL (≈ 15.8 µM); MIC [33]: 7.8 µg/mL (≈ 31.5 µM); MIC [34]: 2 µg/mL (≈ 8.09 µM); MIC [35]: 3.9 µg/mL (≈ 15.8 µM)
O=c1c2ccccc2sn1C1CCCCC1 | 3.9 (≈ 16.7 µM) | 3.9 (≈ 16.7 µM) | 3.9 (≈ 16.7 µM) | 7.8 (≈ 33.4 µM) | > 125 | 3.9 (≈ 16.7 µM) | 7.8 (≈ 33.4 µM) | 7.8 (≈ 33.4 µM) | 2 (≈ 8.57 µM) | 7.8 (≈ 33.4 µM) | 3.9 (≈ 16.7 µM) | 3.9 (≈ 16.7 µM) | 3.9 (≈ 16.7 µM) | 3.9 (≈ 16.7 µM) | 3.9 (≈ 16.7 µM) | 2 (≈ 8.57 µM) | 3.9 (≈ 16.7 µM) | 2 (≈ 8.57 µM) | 0.5 (≈ 2.14 µM) | 2 (≈ 8.57 µM) | MIC [21]: > 125 µg/mL; MIC [22]: 2 µg/mL (≈ 8.57 µM); MIC [23]: 2 µg/mL (≈ 8.57 µM); MIC [24]: 7.8 µg/mL (≈ 33.4 µM); MIC [25]: 3.9 µg/mL (≈ 16.7 µM); MIC [26]: 3.9 µg/mL (≈ 16.7 µM); MIC [27]: 7.8 µg/mL (≈ 33.4 µM); MIC [28]: 7.8 µg/mL (≈ 33.4 µM); MIC [29]: 2 µg/mL (≈ 8.57 µM); MIC [30]: 3.9 µg/mL (≈ 16.7 µM); MIC [31]: > 125 µg/mL; MIC [32]: 3.9 µg/mL (≈ 16.7 µM); MIC [33]: 7.8 µg/mL (≈ 33.4 µM); MIC [34]: 2 µg/mL (≈ 8.57 µM); MIC [35]: 3.8 µg/mL (≈ 16.3 µM)

— ChEMBL document CHEMBL3864121, “Development of ebsulfur analogues as potent antibacterials against methicillin-resistant Staphylococcus aureus” (Bioorg Med Chem, 2016)
